MT stabilize HCS – microtubule stabilizers in HeLa cells, primary screen, imaging, high-content imaging; HeLa tubulin immunostaining HCS, 24 h; share of cells brighter than vehicle mean+2SD; % tubulin-high responders, % at 10 µM; 200,000 tested, 0.83% active;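 active = plate Z-score above 3 for both tubulin-high and condensed-nucleus cell shares, with cell loss under 80%, at 10 µM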;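 note: anti alpha tubulin signal scored within the nucleus-defined area of each cell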
L major viab – Leishmania major promastigote growth inhibition, primary screen | Leishmania major promastigotes, resazurin fluorescence viability | 200,000 tested, 9% active | inhibition, % at 10 µM | AID 1063, 2008; in the data active = inhibition above about 50%;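 note: promastigotes grown with compound for 44 hours at 28 °C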
bCat nuc transl – modulators of beta-catenin nuclear translocation, primary screen, imaging, HeLa cells, immunofluorescence, high-content; 190,000 tested, 0.3% active; nuclear translocation activity, % at 5 µM; AID 1665, 2009;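 active = nuclear translocation activity above 50% at 5 µM, with a well cell count of 50 or more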;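 note: per-cell ratio of nuclear to cytoplasmic median beta-catenin stain intensity; plate controls were DMSO negative control for no effect and GSK-3 inhibitor IX positive control for full effect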
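System: Human HeLa cells, endogenous beta-catenin | Compound dosing: 5 µM primary, 0.02–20 µM confirmation | Timing: 24 h compound exposure at 37°C, 5% CO2 | Measured by: Fluorescence imaging of beta-catenin antibody stain plus DAPI | Read-out basis: % activation of per-cell nuclear versus cytoplasmic median beta-catenin signal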
Ba/F3 V617F tox – reduced viability of JAK2V617F-dependent Ba/F3 cells, primary screen, JAK2V617F inhibitor project, cell-based, Ba/F3 EpoR-JAK2V617F, luminescence; ATP luminescence; inhibition, % at 5.6 µM; 220,000 tested, 1.1% active; AID 1446, 2008;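 active = inhibition above the campaign mean plus 3 SD over all tested compounds, cut at about 24% in these data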;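 note: cytokine-independent growth of Ba/F3 cells driven by EpoR plus mutant JAK2; 0% = DMSO-treated cells and 100% = JAK inhibitor I control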
APP transl inh – inhibitors of APP translation via 5'UTR reporter, primary screen, APP 5'UTR luciferase, SH-SY5Y cells; SH-SY5Y APP 5'UTR-luciferase reporter, luminescence; inhibition, % at 2 µM; 190,000 tested, 0.82% active; AID 1285, 2008;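 active = inhibition above a set limit, derived from the sample mean plus 3 SD, cut at about 45% in these data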
BaF3 parental – parental Ba/F3 cell viability inhibition, counter-screen for JAK2V617F inhibitor project, murine pro-B, CellTiter-Glo luminescence; 220,000 tested, 1.1% active; CellTiter-Glo ATP luminescence; inhibition, % at 5.6 µM;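 active = inhibition above a per-campaign cutoff, the mean inhibition of all tested compounds plus 3 SD, cut at about 27% in these data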;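 note: 0% = DMSO wells and 100% = JAK Inhibitor I control wells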
Active calls of the source: *. Sampled rows, rich in hits. Any-hit rate of the full collection: about 9.6%.

What do the screens show for `Cc1cccc2cc(CN(CC3CCCO3)C(=S)Nc3ccccc3)c(=O)[nH]c12` (stereo not drawn)?
MT stabilize HCS: 3.0; L major viab: 71.1*; bCat nuc transl: -2.5; Ba/F3 V617F tox: -1.7; APP transl inh: 4.6; BaF3 parental: 6.3

Results for Cc1ccc(-n2cc(CN3CCNC(=O)CC3)c(-c3ccc(F)cc3)n2)cc1 ?
bCat nuc transl: 0.3; Ba/F3 V617F tox: -4.7; BaF3 parental: -2.4

What do the screens show for `CCc1ccc(CNCc2ccc(OCC(O)CN(C)Cc3ccccc3)cc2)nc1` (stereo not drawn)?
MT stabilize HCS: 1.9; L major viab: 85.5*; bCat nuc transl: 2.1; Ba/F3 V617F tox: -0.9; APP transl inh: -2.1; BaF3 parental: 0.8

What do the screens show for `O=C(CSc1nc2c(sc3ccccc32)c(=O)n1CCO)NCc1ccco1`?
MT stabilize HCS: 2.4; L major viab: -2.5; bCat nuc transl: 1.3; Ba/F3 V617F tox: -3.6; APP transl inh: -13.8; BaF3 parental: 2.3

How did CC(C)c1cc(C(=O)Nc2cc(Cl)ccc2O)no1 do in these assays?
MT stabilize HCS: 2.0; L major viab: -8.6; bCat nuc transl: 2.9; Ba/F3 V617F tox: 16.2; APP transl inh: -138.6; BaF3 parental: 37.2*

Results for Cn1c(=O)c(C(=O)COC(=O)c2cc(-c3ccccc3)nc3ccccc23)c(N)n(Cc2ccccc2)c1=O ?
MT stabilize HCS: 2.9; L major viab: 100.1*; Ba/F3 V617F tox: 3.2; APP transl inh: 19.6; BaF3 parental: 7.8

What do the screens show for `COC(=O)c1ccc(C)c(NS(=O)(=O)c2ccc(OC)cc2)c1`?
MT stabilize HCS: 23.7*; L major viab: 13.1; Ba/F3 V617F tox: 79.7*; APP transl inh: 93.8*; BaF3 parental: 75.0*

How did CN(/N=C/c1cccnc1)c1cnn(-c2ccc(F)c(Cl)c2)c(=O)c1Cl do in these assays?
MT stabilize HCS: 2.6; L major viab: 68.3*; bCat nuc transl: 4.3; Ba/F3 V617F tox: -3.1; APP transl inh: -4.2; BaF3 parental: 2.1

How did COc1ccccc1C(=O)NNC(=O)C(=O)NC(C)C do in these assays?
MT stabilize HCS: 2.9; L major viab: -9.7; bCat nuc transl: 3.3; Ba/F3 V617F tox: -1.4; APP transl inh: -19.4; BaF3 parental: 7.1

How did O=C(O)CC1S/C(=N/N=C/C2CC=CCC2)NC1=O (stereo not drawn) do in these assays?
MT stabilize HCS: 2.6; L major viab: -4.2; bCat nuc transl: -1.7; Ba/F3 V617F tox: 1.7; APP transl inh: -14.7; BaF3 parental: 5.0

How did N#CC1=C(N)NC(SCc2ccc(Cl)cc2)=C(C#N)C12CCCCC2 do in these assays?
MT stabilize HCS: 11.1; L major viab: 99.3*; bCat nuc transl: 13.9; Ba/F3 V617F tox: -0.4; APP transl inh: -11.6; BaF3 parental: 1.6

Results for C=CCN1N=C(c2ccc(NC(=O)c3ccccc3)cc2)CSC1=O ?
MT stabilize HCS: 1.8; L major viab: -4.3; bCat nuc transl: 2.5; Ba/F3 V617F tox: -3.6; APP transl inh: -15.4; BaF3 parental: 1.9

What do the screens show for `Nc1cc(N)c(OCC(F)(F)F)cc1OCC(F)(F)F`?
MT stabilize HCS: 1.9; L major viab: 88.2*; bCat nuc transl: -8.5; Ba/F3 V617F tox: -2.8; APP transl inh: 8.5; BaF3 parental: 2.9

Results for Cc1ccc(C)c2[nH]c(=O)c(CN(CCN3CCCC3)C(=O)Nc3cccc(Cl)c3)cc12 ?
MT stabilize HCS: 1.1; L major viab: 100.5*; bCat nuc transl: 0.5; Ba/F3 V617F tox: 4.9; APP transl inh: -15.9; BaF3 parental: 2.9

What do the screens show for `COc1ccc(CC(=O)NCc2n[nH]c(=S)n2-c2ccc(Br)cc2)cc1`?
MT stabilize HCS: 4.1; L major viab: -7.0; Ba/F3 V617F tox: -2.1; APP transl inh: -19.8; BaF3 parental: 10.8

What do the screens show for `Cc1ccc2nc(N/N=C/c3ccco3)cc(C)c2c1`?
MT stabilize HCS: 5.4; L major viab: 61.8*; bCat nuc transl: 2.3; Ba/F3 V617F tox: -0.6; APP transl inh: -100.9; BaF3 parental: 10.1

What do the screens show for `S=C(NC12CC3CC(CC(C3)C1)C2)N1CCCC1`?
MT stabilize HCS: 2.4; L major viab: 53.2*; bCat nuc transl: -1.5; Ba/F3 V617F tox: -0.2; APP transl inh: -12.2; BaF3 parental: 5.5

How did O=C(OCC(=O)c1c[nH]c2ccccc12)c1ccco1 do in these assays?
MT stabilize HCS: 2.1; L major viab: -7.3; bCat nuc transl: 1.0; Ba/F3 V617F tox: -4.2; APP transl inh: -29.7; BaF3 parental: 3.2

What do the screens show for `CCOc1c(Cl)cc(CNCC(C)C)cc1OC`?
MT stabilize HCS: 1.8; L major viab: 80.3*; Ba/F3 V617F tox: -1.2; BaF3 parental: 3.0

How did COc1ccc(C(=O)Nc2ccc(S(=O)(=O)Nc3onc(C)c3C)cc2)c(OC)c1 do in these assays?
MT stabilize HCS: 1.6; L major viab: -1.4; bCat nuc transl: -0.9; Ba/F3 V617F tox: 3.1; APP transl inh: -0.2; BaF3 parental: 2.4

What do the screens show for `Clc1ccc(COc2cccc(CNCc3ccncc3)c2)cc1`?
MT stabilize HCS: 3.7; L major viab: 94.0*; bCat nuc transl: 1.2; Ba/F3 V617F tox: 4.7; APP transl inh: -0.1; BaF3 parental: 38.1*

Results for O=C(CSc1ncnc2c1cnn2-c1ccc(F)cc1)NCc1ccc2c(c1)OCO2 ?
MT stabilize HCS: 1.5; L major viab: 62.9*; bCat nuc transl: 1.1; Ba/F3 V617F tox: -1.1; APP transl inh: -18.4; BaF3 parental: 2.9

How did Cc1ccc(NC(=S)NCCc2c[nH]c3ccccc23)c(C)c1 do in these assays?
bCat nuc transl: -1.7; Ba/F3 V617F tox: 6.0; BaF3 parental: -3.8

How did Clc1c(Cl)c(Cl)c2n[nH]nc2c1Cl do in these assays?
bCat nuc transl: -1.4; Ba/F3 V617F tox: -4.6; BaF3 parental: -1.9

Results for CCOC(=O)C1=C(C)N=C2SC=C(C)N2C1c1ccc(OC)cc1 (stereo not drawn) ?
MT stabilize HCS: 12.2*; L major viab: -3.3; bCat nuc transl: 15.8; Ba/F3 V617F tox: -1.6; APP transl inh: 5.4; BaF3 parental: 6.1

How did CC(O/N=C/c1ccccc1OC(F)F)C(=O)Nc1cccc(S(=O)(=O)N2CCOCC2)c1 (stereo not drawn) do in these assays?
MT stabilize HCS: 1.6; L major viab: 50.6*; bCat nuc transl: 3.7; Ba/F3 V617F tox: 5.8; APP transl inh: -11.4; BaF3 parental: 5.8

Assay outcomes (PubChem)
